# NR3A LBD binder: binders of NR3A ligand-binding domain, primary screen, biophysical, differential scanning fluorimetry, uHTS; Glutamate receptor ionotropic, NMDA 3A (GRIN3A) ligand-binding domain; actives 2.5% (n = 340,000); NR3A LBD differential scanning fluorimetry, Tm shift; 0% = protein alone, 100% = glycine-bound protein; Tm shift relative to glycine control, % at 25 µM;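 active = melting temperature shift of at least 10% of the positive control shift, at one fixed dose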
# XBP1 UPR activ: activators of adaptive XBP1 UPR arm, primary screen, cell-based, CHO-XBP1 luciferase reporter, luminescence, uHTS | IRE1-XBP1 UPR activation; percent of tunicamycin response, DMSO as zero | activation, % at 20 µM | actives 0.33% (n = 330,000);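 active = versus positive control, 20 µM dose yields 30% or more activation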
#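 incubation = overnight seeding at 37 °C, 6 h compound treatment at 37 °C | assay system = CHO-XBP1 cells stably carrying IRE1-XBP1-driven luciferase reporter | input = 1000 cells per well | detection = luciferase luminescence | dosing = single point, 20 µM final compound, 1% DMSO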
# aDG glyco up: activators of alpha-DG glycosylation, primary screen, uHTS, Pro5-aDG cells, AlphaScreen | alpha-DG glycosylation AlphaScreen (IIH6); 0% Pro5, 100% B10-LARGE cell signal | activation, % at 10 µM | actives 0.22% (n = 360,000);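 active = activation of at least 8% versus controls, or a plate z-score of at least 8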;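 note: Pro5 are CHO cells carrying HIG-tagged alpha-DG that lacks glycosylation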
# CHOP inhibitor: inhibitors of CHOP promoter induction, primary screen, cell-based, unfolded protein response, luciferase reporter. AID 2732, 2010. CHO-K1 CHOP-promoter luciferase, tunicamycin-induced, 15-18 h. inhibition, % at 10 µM. actives 3.8% (n = 220,000);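 active = compounds that reduced the stress-induced luciferase reporter signal by more than about 70% of percent inhibition, limit read from the data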
# CHOP UPR activ: activators of apoptotic CHOP UPR arm, primary screen, cell-based, CHO-CHOP luciferase reporter, luminescence, uHTS; UPR activation; percent of tunicamycin response over DMSO baseline; activation, % at 10 µM; actives 0.34% (n = 330,000); AID 449763, 2010;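 active = at 10 µM dose, activation of 40% or more, normalized to positive control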
#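 System: CHO-CHOP luciferase reporter cell line | Buffer or medium: F12 medium containing 10% fetal bovine serum | Doses: One dose, 10 µM in 0.5% DMSO | Times: 6 h compound exposure at 37 °C after overnight seeding | Signal: Luciferase luminescence | Read-out: % activation vs tunicamycin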
# MPTP block: mitochondrial permeability transition pore inhibitors, primary screen, biochemical, isolated mouse mitochondria, absorbance | inhibition, % at 10 µM | AID 602449, 2012 | actives 1.4% (n = 360,000) | Ca2+ swelling absorbance, 30 min;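 active = inhibition of 50% or more, scaled per plate between neutral and stimulator controls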
# Rh123 counter: fluorescence retest of MPTP screen hits in isolated mitochondria, single concentration; shares compounds with MPTP block; membrane potential, Rhodamine 123 fluorescence; inhibition, % at 10 µM; actives 78% (n = 5,000); AID 624504, 2012; in the data active = inhibition above about 22%
# MPTP abs DR: mitochondrial permeability transition pore inhibitors, dose response, biochemical, absorbance, uHTS hits; AID 651561, 2012; actives 58% (n = 780); shares compounds with MPTP block; IC50, µM; isolated mitochondria swelling; in the data active = IC50 below about 20 µM
# MPTP cs DR: fluorescent counter-screen in isolated mitochondria, dose response, counter-screen for MPTP inhibitor project, biochemical, fluorescence, uHTS hits | actives 49% (n = 780) | shares compounds with MPTP block | IC50, µM | isolated mitochondria counterscreen, fluorescence read-out; in the data active = IC50 below about 80 µM
# A number is an active result; n = inactive; x = no result shown. A selection: hits, their analogues and other compounds. The true share with any hit is near 5.6%.
SMILES,NR3A LBD binder,XBP1 UPR activ,aDG glyco up,CHOP inhibitor,CHOP UPR activ,MPTP block,Rh123 counter,others
CCc1nnc(NC(=O)c2cc(Cl)ccn2)s1,n,n,n,x,n,n,x,
CSc1ncccc1C(=O)N1CCN(S(=O)(=O)c2cc(C)ccc2C)CC1,n,n,n,x,n,n,x,
Fc1ccc2[nH]c3c(NCc4ccccc4)ncnc3c2c1,n,n,n,x,n,84,75,
S=C(NCc1ccco1)Nc1ccc(Oc2ccc(Cl)cc2)cc1,n,n,n,n,n,73,90,
CCOc1cc(CNCCO)cc(Br)c1OCc1ccc(Cl)cc1,n,n,n,75,n,90,n,MPTP abs DR=3.8;MPTP cs DR=61
CCCCCCCCN1C(=O)[C@H](CC(=O)N2CCN(C(=O)C3CC3)CC2)C[C@@]2(C(=O)OC)CCCCC=C12,x,x,n,x,x,n,x,
COc1ccccc1C(=O)O/N=C(\N)c1ccccc1Cl,n,n,n,n,n,n,x,
COC(=O)CCCCCN1C(=O)NC(C2CC2)C(C(=O)OCc2ccccc2)=C1C (stereo unspecified),n,n,n,x,n,n,x,
CN(Cc1cccnc1)C(=O)c1cc(COc2ccc3c(c2)CCCC3)on1,n,n,n,x,n,67,85,
COCCCN(C(=S)Nc1cc(Cl)cc(Cl)c1)C(C)c1ccccn1 (stereo unspecified),n,n,n,n,n,91,87,
CN(C)S(=O)(=O)c1ccc(Cl)c(C(=O)Nc2cccc3ncccc23)c1,n,n,n,x,n,n,x,
CCNC(=O)C1OC(n2cnc3c(NCc4ccccc4)ncnc32)C(O)C1O (stereo unspecified),x,x,x,n,x,x,x,
CCC(=O)c1ccc(OCC(O)CNC2CCCC2)cc1 (stereo unspecified),n,n,n,x,n,n,x,
CCOC(=O)/C=C/C(=O)OCC(=O)Nc1c(Cl)cccc1Cl,n,n,n,n,n,n,x,
Nc1cc(S(=O)(=O)Nc2cc(Cl)ccc2Cl)ccc1N1CCOCC1,n,n,n,n,n,61,n,MPTP abs DR=n;MPTP cs DR=55
Cn1nc(-c2ccc(Cl)cc2)cc1NC(=O)Nc1ccccc1,26,n,n,n,n,70,69,
Cc1onc(-c2ccccc2)c1CNC(=O)Nc1cccc(Cl)c1,n,n,n,n,n,77.9,85.0,
Cc1ccc(N2C(=O)C3ON(c4ccccc4)C(c4ccncc4)C3C2=O)cc1 (stereo unspecified),n,n,n,n,n,n,x,
Cc1csc(NC(=O)Nc2cccc(Cl)c2)n1,28,n,n,n,n,92,75,
Cc1onc(-c2ccccc2)c1CNC(=O)Nc1ccc(C(F)(F)F)cc1,10.9,n,n,n,n,78.1,83.0,
C#CCOCCOCCOCCNc1nc(N2CCN(C(=O)[C@H](C(C)C)n3cc(CCO)nn3)CC2)nc(N2CCN(C(=O)[C@H]([C@@H](C)CC)n3cc(CCC(=O)O)nn3)CC2)n1,n,x,n,x,x,n,x,
N=c1n(CCO)c2ccccc2n1Cc1ccc(Cl)cc1,n,n,n,n,n,89,n,MPTP abs DR=13;MPTP cs DR=48
CC1(C(=O)Nc2ccc3ccccc3c2)CCC(=O)N1CCc1c[nH]c2ccccc12 (stereo unspecified),x,x,n,x,x,n,x,
Clc1ccc(OCc2nnc(SCc3nc4ccccc4[nH]3)n2Cc2ccco2)cc1,n,n,n,81,n,62,35,
CN(C)c1cc[n+](CC(=O)Nc2ccc(Oc3ccccc3)cc2)cc1,n,n,n,n,n,70,56,
